Laboratory results from ChEMBL document CHEMBL4371072, “Structure-Activity Relationship Studies and Plasmodium Life Cycle Profiling Identifies Pan-Active N-Aryl-3-trifluoromethyl Pyrido[1,2- a]benzimidazoles Which Are Efficacious in an in Vivo Mouse Model of Malaria” (J Med Chem, 2019).

Legend:
Plasmodium falciparum [1] = assay: (§1) Antiplasmodial activity against chloroquine-sensitive asexual blood stage of Plasmodium falciparum NF54 infected in human RBC assessed as reduction in [3H]hypoxanthine incorporation preincubated for 48 hrs followed by [3H]hypoxanthine addition measured after 24 hrs by liquid scintillation counting method; assay type: functional, organism-based
Outline: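 Asexual blood-stage P. falciparum NF54 assay, run as a modified [3H]-hypoxanthine incorporation assay. Values are the mean of n ≥ 2 assays; determinations differing more than 3-fold were excluded. Chloroquine and artesunate served as controls.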

Plasmodium berghei [2] = assay: Antimalarial activity against liver stage form of luciferase transfected Plasmodium berghei sporozoites infected in human HuH7 cells preincubated with host cells for 1 hr followed by plasmodial infection and measured after 48 hrs by bioluminescence method; assay type: functional, organism-based; conditions: Huh-7
Plasmodium falciparum [3] = assay: Antiplasmodial activity against chloroquine-sensitive final late stage of Plasmodium falciparum NF54-Mal8p1.16-GFP-Luc gametocytes after 24 hrs by BacTiter-Glo assay; assay type: functional, organism-based; conditions: NF54, 24 h
Outline: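 Late-stage PfNF54 gametocytes produced in vitro; gametocytocidal IC50 via luciferase reporter and ATP bioluminescence platforms; n=3 independent biological replicates in technical triplicates, ± S.E.M.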

[4] = Metabolic stability in Balb/c mouse liver microsomes assessed as parent compound remaining at 0.1 uM after 30 mins in presence of NADPH by LC-MS/MS analysis
[5] = Half life in Balb/c mouse liver microsomes at 0.1 uM in presence of NADPH by LC-MS/MS analysis
[6] = Metabolic stability in human liver microsomes assessed as parent compound remaining at 0.1 uM after 30 mins in presence of NADPH by LC-MS/MS analysis
[7] = Half life in human liver microsomes at 0.1 uM in presence of NADPH by LC-MS/MS analysis
CHO = assay: Cytotoxicity against CHO cells after 48 hrs by MTT assay; assay type: cell-based; conditions: Cricetulus griseus
[8] = Selectivity index, ratio of IC50 for CHO cells to IC50 for chloroquine-sensitive asexual blood stage of Plasmodium falciparum NF54 infected in human RBC; assay type: toxicity; conditions: Chinese hamster, read-out: Ratio IC50
Outline: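 Selectivity index taken as the ratio of the CHO-cell IC50 to the P. falciparum NF54 IC50.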

Plasmodium falciparum [9] = assay: as §1, with “chloroquine-resistant” for “chloroquine-sensitive”, “K1” for “NF54”; assay type: functional, organism-based
Outline: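 Asexual blood-stage P. falciparum K1 (multidrug resistant) screened by modified [3H]-hypoxanthine incorporation assay; IC50 as mean of n ≥ 2 assays, replicates differing above 3-fold excluded; chloroquine and artesunate controls.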

[10] = Resistance index, ratio of IC50 for chloroquine-resistant asexual blood stage of Plasmodium falciparum K1 infected in human RBC to IC50 for chloroquine-sensitive asexual blood stage of Plasmodium falciparum NF54 infected in human RBC; assay type: functional
hERG (KCNH2) [11] = biological target: T1, hERG (KCNH2) (Homo sapiens, UniProt Q12809); assay: Inhibition of human ERG expressed in CHO cells assessed as reduction in peak channel current at 0.3 uM by IonWork patch-clamp electrophysiology method relative to control; assay type: cell-based; conditions: CHO cells expressing human ERG
T1 sequence (Q12809 whole entry): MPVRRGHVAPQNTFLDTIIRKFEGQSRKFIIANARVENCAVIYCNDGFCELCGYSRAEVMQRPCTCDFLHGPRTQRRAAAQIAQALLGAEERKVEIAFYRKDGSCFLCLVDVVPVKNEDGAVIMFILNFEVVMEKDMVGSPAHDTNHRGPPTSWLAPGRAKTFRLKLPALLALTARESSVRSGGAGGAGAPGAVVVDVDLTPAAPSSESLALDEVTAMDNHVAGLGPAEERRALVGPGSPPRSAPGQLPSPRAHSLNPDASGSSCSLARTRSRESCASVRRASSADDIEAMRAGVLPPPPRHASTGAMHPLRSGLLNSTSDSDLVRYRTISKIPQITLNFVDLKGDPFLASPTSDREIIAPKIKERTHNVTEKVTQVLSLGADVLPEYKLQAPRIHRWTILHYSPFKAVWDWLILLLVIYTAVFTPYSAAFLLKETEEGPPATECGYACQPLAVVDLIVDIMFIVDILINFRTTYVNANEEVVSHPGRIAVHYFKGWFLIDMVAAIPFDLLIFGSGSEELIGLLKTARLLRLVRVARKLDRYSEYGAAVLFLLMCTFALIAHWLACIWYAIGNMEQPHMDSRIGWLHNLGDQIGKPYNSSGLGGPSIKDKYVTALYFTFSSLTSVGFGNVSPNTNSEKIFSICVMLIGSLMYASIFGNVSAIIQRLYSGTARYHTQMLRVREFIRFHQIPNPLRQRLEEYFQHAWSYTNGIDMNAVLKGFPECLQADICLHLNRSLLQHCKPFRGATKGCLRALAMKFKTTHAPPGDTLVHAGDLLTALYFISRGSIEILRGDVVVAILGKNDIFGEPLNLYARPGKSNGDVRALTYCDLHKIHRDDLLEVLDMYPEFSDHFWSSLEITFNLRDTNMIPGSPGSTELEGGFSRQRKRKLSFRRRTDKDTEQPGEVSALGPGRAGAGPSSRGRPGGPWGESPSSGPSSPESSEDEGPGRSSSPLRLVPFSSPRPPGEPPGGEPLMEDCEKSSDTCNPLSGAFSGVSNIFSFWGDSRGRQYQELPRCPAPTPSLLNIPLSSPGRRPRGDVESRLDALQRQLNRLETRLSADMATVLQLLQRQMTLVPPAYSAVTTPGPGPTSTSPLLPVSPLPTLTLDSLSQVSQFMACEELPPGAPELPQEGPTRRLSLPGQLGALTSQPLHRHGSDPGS

hERG (KCNH2) [12] = biological target: T1, hERG (KCNH2); assay: Inhibition of human ERG expressed in CHO cells assessed as reduction in peak channel current at 10 uM by IonWork patch-clamp electrophysiology method relative to control; assay type: cell-based; conditions: CHO cells expressing human ERG
Outline: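 hERG potassium channel profiled by IonWorks patch-clamp electrophysiology, with 10 μM as the highest concentration tested. Values are the mean of 3 results from experiments run as biological and technical triplicates.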

[13] = biological target: Voltage-gated inwardly rectifying potassium channel KCNH2 (Homo sapiens, UniProt Q12809); assay: Inhibition of human ERG expressed in CHO cells assessed as reduction in peak channel current by IonWork patch-clamp electrophysiology method; assay type: cell-based
Chain of Voltage-gated inwardly rectifying potassium channel KCNH2 (Q12809 whole entry, the tested form may be a part): as the sequence (Q12809 whole entry) above

Plasmodium berghei [14] = assay: Antimalarial activity against GFP-fused Plasmodium berghei ANKA infected in NMRI mouse assessed as inhibition of parasitemia at 50 mg/kg, po administered consecutively at 4, 24, 48 and 72 hrs post infection by flow cytometry relative to control; assay type: functional
Outline: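 NMRI mice infected intravenously with P. berghei; oral treatment at 50 mg/kg given 4, 24, 48 and 72 h post-infection (4 x 50 mg/kg). Control mice received vehicle only. Parasitemia of treated animals compared with that of untreated controls. Mice counted as cured if no parasitemia was detected 30 days after treatment.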

Plasmodium berghei [15] = assay: Antimalarial activity against GFP-fused Plasmodium berghei ANKA infected in NMRI mouse assessed as host mean survival time at 50 mg/kg, po administered consecutively at 4, 24, 48 and 72 hrs post infection; assay type: functional
Outline: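 NMRI mice infected intravenously with P. berghei; oral treatment at 4, 24, 48 and 72 h post-infection (4 x 50 mg/kg), vehicle to controls; reference drug 4 x 30 mg/kg orally on four consecutive days. Parasitemia compared with untreated controls; mean survival days recorded; cure if no parasitemia 30 days after treatment.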

[16] = Lipophilicity, log D of the compound; assay type: physicochemical; conditions: octanol/water
Outline: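 LogD computed with ChemDraw 16.0.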

[17] = Solubility of the compound; assay type: physicochemical
[18] = Half life in C57B1/6 mouse at 2 mg/kg, iv by LC-MS/MS analysis; assay type: ADME, organism-based; conditions: in vivo
Outline: (§2)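 Mouse IV PK: C57B1/6 mice (n=2) given 2 mg/kg intravenously as a solution in dimethylacetamide, polyethylene glycol and propylene glycol/ethanol (4:1) at ratio 1:3:6. Blood concentrations followed over time; values are means of 2 mice.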

[19] = Volume of distribution in C57B1/6 mouse at 2 mg/kg, iv by LC-MS/MS analysis; assay type: ADME, organism-based; conditions: in vivo; outline: as §2
[20] = Clearance in C57B1/6 mouse at 2 mg/kg, iv by LC-MS/MS analysis; assay type: ADME, organism-based; conditions: in vivo; outline: as §2
[21] = AUC (0 to infinity) in C57B1/6 mouse at 2 mg/kg, iv by LC-MS/MS analysis; assay type: ADME, organism-based; parameters: dose 2 mg/kg, route intravenous, time infinity; conditions: in vivo; outline: as §2
[22] = Cmax in C57B1/6 mouse at 20 mg/kg, po by LC-MS/MS analysis; assay type: ADME, organism-based; parameters: dose 20 mg/kg, route oral; conditions: in vivo
Outline: (§3)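 Mouse oral PK: C57B1/6 mice (n=3) dosed orally at 20 mg/kg. Blood concentrations followed over time; values are means of 3 mice.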

[23] = Tmax in C57B1/6 mouse at 20 mg/kg, po by LC-MS/MS analysis; assay type: ADME, organism-based; conditions: in vivo; outline: as §3
[24] = Half life in C57B1/6 mouse at 20 mg/kg, po by LC-MS/MS analysis; assay type: ADME, organism-based; conditions: in vivo; outline: as §3
[25] = AUC (0 to infinity) in C57B1/6 mouse at 20 mg/kg, po by LC-MS/MS analysis; assay type: ADME, organism-based; parameters: dose 20 mg/kg, time infinity, route oral; conditions: in vivo; outline: as §3
[26] = Oral bioavailability in C57B1/6 mouse at 20 mg/kg by LC-MS/MS analysis; assay type: ADME, organism-based; conditions: in vivo
Outline: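 Oral bioavailability from C57B1/6 mice dosed 20 mg/kg orally (n=3), referenced to a separate intravenous set at 2 mg/kg (n=2) formulated in dimethylacetamide/polyethylene glycol/propylene glycol–ethanol (4:1), ratio 1:3:6.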

[27] = Ratio of Cmax in C57B1/6 mouse at 20 mg/kg, po to IC50 for chloroquine-sensitive asexual blood stage of Plasmodium falciparum NF54 infected in human RBC; assay type: ADME, organism-based; conditions: in vivo
[28] = Time at which blood concentration stays above in vitro antiplasmodial Plasmodium falciparum NF54 IC50 in C57B1/6 mouse at 20 mg/kg, po; assay type: ADME, organism-based; conditions: in vivo
Plasmodium falciparum [29] = assay: Ratio of IC50 for early stage of Plasmodium falciparum NF54-PfS16-GFP-Luc gametocytes to IC50 for late stage of Plasmodium falciparum NF54-Mal8p1.16-GFP-Luc gametocytes; assay type: functional
Plasmodium falciparum [30] = assay: Ratio of IC50 for late stage of Plasmodium falciparum NF54-Mal8p1.16-GFP-Luc gametocytes to IC50 for early stage of Plasmodium falciparum NF54-PfS16-GFP-Luc gametocytes; assay type: functional

N#Cc1c(C(F)(F)F)cc(NCc2ccc(OC(F)(F)F)cc2)n2c1nc1cc(Cl)c(Cl)cc12 gave an IC50 (Plasmodium falciparum [1]) of 0.44 µM, an IC50 (Plasmodium berghei [2]) of 0.19 µM and an IC50 (Plasmodium falciparum [3]) of 0.21 µM. For the same compound, the remaining at 0.5 h, 0.1 µM ([4]; liver microsomes) was 82%, the half-life at 0.1 µM ([5]; liver microsomes) was 1.75 h and the remaining at 0.5 h, 0.1 µM ([6]; liver microsomes) was over 99%. For the same compound, the half-life at 0.1 µM ([7]; liver microsomes) was over 2.5 h, the IC50 (CHO) was 5.02 µM and the selectivity ratio [8] was 11.
With N#Cc1c(C(F)(F)F)cc(NCc2ccccc2F)n2c1nc1cc(Cl)c(Cl)cc12 the IC50 (Plasmodium falciparum [1]) was 0.17 µM, the IC50 (Plasmodium falciparum [9]) was 0.14 µM and the Ratio IC50 [10] was 0.82. The IC50 (Plasmodium berghei [2]) was 0.05 µM, the IC50 (Plasmodium falciparum [3]) was 0.37 µM and the remaining at 0.5 h, 0.1 µM ([4]; liver microsomes) was 84%. For the same compound, the half-life at 0.1 µM ([5]; liver microsomes) was 1.98 h, the remaining at 0.5 h, 0.1 µM ([6]; liver microsomes) was 97% and the half-life at 0.1 µM ([7]; liver microsomes) was over 2.5 h. For the same compound, the IC50 (CHO) was 4.3 µM, the selectivity ratio [8] was 25 and the inhibition at 0.3 µM (hERG (KCNH2) [11]) was 5.49%. The inhibition at 10 µM (hERG (KCNH2) [12]) was under 40%, the IC50 [13] was over 10 µM and the inhibition in vivo at 50 mg/kg (Plasmodium berghei [14]) was 99.9%. The MST (Plasmodium berghei [15]) was 14 days, the logD [16] was 4.16 and the solubility [17] was under 5 µM.
With N#Cc1c(C(F)(F)F)cc(Nc2ccc(OC(F)(F)F)cc2)n2c1nc1ccccc12 the IC50 (Plasmodium falciparum [1]) was 0.17 µM, the IC50 (Plasmodium falciparum [9]) was 0.15 µM and the Ratio IC50 [10] was 0.88. It also gave an IC50 (Plasmodium berghei [2]) of 0.11 µM, an IC50 (Plasmodium falciparum [3]) of 3.32 µM and a remaining at 0.5 h, 0.1 µM ([4]; liver microsomes) of over 99%. The half-life at 0.1 µM ([5]; liver microsomes) was over 2.5 h, the remaining at 0.5 h, 0.1 µM ([6]; liver microsomes) was over 99% and the half-life at 0.1 µM ([7]; liver microsomes) was over 2.5 h. The IC50 (CHO) was 17.6 µM, the selectivity ratio [8] was 103 and the inhibition at 0.3 µM (hERG (KCNH2) [11]) was 7.51%. It also gave an inhibition at 10 µM (hERG (KCNH2) [12]) of under 40%, an IC50 [13] of over 10 µM and an inhibition in vivo at 50 mg/kg (Plasmodium berghei [14]) of 98%. It also gave an MST (Plasmodium berghei [15]) of 12 days, a logD [16] of 5.34 and a solubility [17] of under 5 µM. The half-life [18] was 11.4 h, the Vd [19] was 0.9 L/kg and the clearance [20] was 0.97 mL/min/kg. It also gave an AUC [21] of 79.6 µM·h, a Cmax [22] of 1100 nM and a Tmax [23] of 5 h. The half-life [24] was 7.86 h, the AUC [25] was 19.4 µM·h and the bioavailability [26] was 2%. The Ratio [27] was 6 and the Time [28] was over 20 h.
Work on N#Cc1c(C(F)(F)F)cc(NCc2cccc(F)c2)n2c1nc1cc(Cl)c(Cl)cc12 yielded an IC50 (Plasmodium falciparum [1]) of 0.19 µM, an IC50 (Plasmodium falciparum [9]) of 0.15 µM and a Ratio IC50 [10] of 0.79. The IC50 (Plasmodium berghei [2]) was 0.07 µM, the IC50 (Plasmodium falciparum [3]) was 0.27 µM and the “Ratio IC50” value (Plasmodium falciparum [29]) was 1.2. The “Ratio IC50” value (Plasmodium falciparum [30]) was 0.5, the remaining at 0.5 h, 0.1 µM ([4]; microsomes) was 84% and the half-life at 0.1 µM ([5]; microsomes) was 1.98 h. For the same compound, the remaining at 0.5 h, 0.1 µM ([6]; microsomes) was 100%, the half-life at 0.1 µM ([7]; microsomes) was over 2.5 h and the IC50 (CHO) was 7.03 µM. The selectivity ratio [8] was 37, the inhibition at 0.3 µM (hERG (KCNH2) [11]) was 6.53% and the inhibition at 10 µM (hERG (KCNH2) [12]) was under 40%. It also gave an IC50 [13] of over 10 µM.
